Pf gametocyte = late stage P. falciparum gametocyte viability inhibitors, primary screen, ATP luminescence, HTS; P. falciparum stage V gametocytes, 24 h; inhibition, % at 10.9 µM; 0.065% of 150,000 active; AID 743093, 2013;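 active means inhibition above the mean plus 3 SD of compounds within the control limits, set per campaign, cut at about 38% in these data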;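 further: 0% = DMSO wells and 100% = medium only without gametocytes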
Calb biofilm kill = clotrimazole potentiators killing C. albicans biofilm, primary screen, 4-compound mixtures. AID 1242, 2008. 0.02% of 120,000 active. C. albicans biofilm persisters + clotrimazole, fluorescence viability; primary screen in compound mixtures of four per well. inhibition, % at 7.6 µM;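 active means inhibition above 30.3% in the primary screen of four-compound pools, then above 30% when the compound was retested; inconclusive means passed the primary limit but could not be retested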;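 further: compounds exposed to preformed 24 h biofilms for 48 h; 0% = untreated biofilm control and 100% = clotrimazole plus chlorhexidine kill blank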
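Assay system: C. albicans biofilms / Medium: RPMI/MOPS medium, pH 7.0 / Schedule: biofilm formation 24 h, compound exposure 48 h, 37 °C / Measured by: Alamar Blue fluorescence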
ROMK mod = ROMK potassium channel modulators, primary screen, cell-based, thallium flux, MLSMR library; ATP-sensitive inward rectifier potassium channel 1 (Homo sapiens), P48048; Tet-inducible ROMK, thallium flux fluorescence; actives lie on both sides; 2% of 130,000 active; B-score at 10 µM;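 active means signal ratio slope over the read window, or its plate-corrected B-score, at least 3 SD from the plate mean, either direction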;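 further: B-score of the F/F0 ratio slope over 7 to 12 s after thallium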
Target sequence (P48048 whole entry, looked up): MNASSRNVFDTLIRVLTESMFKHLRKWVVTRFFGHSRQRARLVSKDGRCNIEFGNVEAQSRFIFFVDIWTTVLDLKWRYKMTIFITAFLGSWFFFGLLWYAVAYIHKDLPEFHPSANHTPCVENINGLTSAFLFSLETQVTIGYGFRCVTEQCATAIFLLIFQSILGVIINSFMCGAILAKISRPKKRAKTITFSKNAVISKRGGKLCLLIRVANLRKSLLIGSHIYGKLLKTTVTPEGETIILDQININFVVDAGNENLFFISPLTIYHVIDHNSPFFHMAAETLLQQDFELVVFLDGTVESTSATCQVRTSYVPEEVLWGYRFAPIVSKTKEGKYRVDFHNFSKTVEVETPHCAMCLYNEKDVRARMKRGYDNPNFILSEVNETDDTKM
ROMK retest = ROMK channel modulator hit retest, confirmation, cell-based, thallium flux, duplicate, resupplied hits; shares compounds with ROMK mod; fluorescence ratio; active compounds read low; normalized thallium flux (F/F0 slope) at 10 µM; 54% of 3,000 active; AID 1917, 2009;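 active means Flux at 10 µM at least 3 SD below or above vehicle control mean in one or both replicates; inconclusive means no clear call, values can overlap the other calls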
* hit, by the source's call; ? = inconclusive; . = no result given. This excerpt belongs to a sample that is enriched for hits.

SMILES	Pf gametocyte	Calb biofilm kill	ROMK mod	ROMK retest
CN(C)c1ccc(C(=S)Nc2ccccc2)cc1	.	6	-0.52	.
Cc1ccc(-c2nc3cc(N)ccc3o2)cc1	-33	.	.	.
O=C(CN1CCc2ccccc2C1)Nc1ccccc1C(F)(F)F	-7	.	.	.
COc1ccc(N=C2S/C(=C\c3ccc(N4CCOCC4)o3)C(=O)N2CCc2c[nH]c3ccccc23)cc1	.	.	.	0.058*
O=C(Nc1ccc2c(c1)OCO2)c1ccc(Br)c(S(=O)(=O)N2CCCC2)c1	.	.	-2.9*	0.066*
COC(=O)c1cn(C(=O)c2ccc(OC)cc2)c2ccccc12	-10	.	.	.
CC(C)N(Cc1nc(-c2ccccc2)no1)C(=O)C1CCCCC1	.	.	-1.4	.
COC(=O)C1C(c2ccccc2)C(C(=O)O)C1c1ccccc1 (stereo not drawn)	10	17	2	0.075
Cn1cnnc1SCC(=O)c1cc2ccccc2oc1=O	12	.	.	.
O=C(O)Cc1cc(I)c(Oc2ccc(O)c(I)c2)c(I)c1	.	6	.	0.12*
O=[N+]([O-])c1ccc(N/N=C/C=C/c2ccco2)cc1	2	.	.	.
O=C1CN(C(=O)c2ccc(Cl)c(S(=O)(=O)N3CCc4ccccc43)c2)c2ccccc2N1	11	9	.	.
Cc1ccc(NC(=O)CSC(C)C(=O)NCCc2ccccn2)cc1 (stereo not drawn)	8	14	-2.8*	0.072
C=CCSc1nnc(C)c(/C=C/Nc2ccc(Cl)cc2)n1	-10	-31	-3*	0.046*
COc1cc(/C=C2\SC(c3ccccc3)=NC2=O)cc(Cl)c1O	0	6	3.2*	0.066*
CC(C)(C)c1ccc(OCCCn2ccnc2)cc1	8	.	.	.
OCc1nc2c(ccc3ccccc32)[nH]1	-1	.	.	.
COc1cccc(-c2c3c([nH]c(=O)c2C#N)CCc2cc(OC)ccc2-3)c1	.	1	0.057	.
COCCCNC(=O)COc1ccc(S(=O)(=O)NCc2ccccc2)cc1Cl	9	21	-0.2	.
COc1ccc(CSC(=N)N)cc1[N+](=O)[O-]	.	.	-0.27	.
COc1ccc(S(=O)(=O)Nc2ccccn2)cc1C	1	6	0.87	.
COc1cccc(CN2C(=O)c3cccc(N)c3C2=O)c1	-2	6	-2.1*	0.057*
COc1ccc(C2OC(=O)CC2C(=O)NCc2ccccc2Cl)cc1OC (stereo not drawn)	.	3	-10*	0.078
CCOc1cc(/C=N/NC(=O)C(N)=O)cc(Br)c1O	.	-16	0.002	.
CCCN1C(=O)c2cc(C(=O)Nc3ccc(OC)c(OC)c3)ccc2C1Nc1ccc(OC)c(OC)c1 (stereo not drawn)	5	13	-2	.
SMILES	Pf gametocyte	Calb biofilm kill	ROMK mod	ROMK retest
O=C(CSCc1ccccc1)NNC(=S)Nc1cccc(Cl)c1Cl	.	.	.	0.079
CC1=NN(c2ccccc2)C(=O)/C1=C/N(C)C	6	7	.	.
Brc1ccc(-c2ccc(/C=N/Nc3nc(N4CCOCC4)nc(N4CCOCC4)n3)o2)cc1	2	11	0.11	0.075
Cc1ccc(CSCC(=O)N/N=C/c2sccc2C)cc1	.	.	0.021	.
CCOc1ccc2ncc(S(=O)(=O)c3ccc(C)cc3)c(N3CCC4(CC3)OCCO4)c2c1	0	5	.	0.063*
CC(=O)c1c(C)[nH]c(C(=O)N2CCc3ccccc32)c1C	-11	.	0.22	.
COc1ccc(S(=O)(=O)NCc2ccccc2Cl)cc1OC	.	.	.	0.076
CCc1ccc2oc(-c3ccc(NC(C)=O)cc3)nc2c1	-10	.	.	.
Cc1cc(C)n2c(SCC(C)C)nnc2n1	-3	12	.	.
Nc1ncnc2c1ncn2CCNCCc1ccccc1	-34	.	.	0.082
Fc1ccc(Nc2nnc(C(F)(F)F)s2)cc1Cl	-8	23	.	0.062*
O=[N+]([O-])c1cc(S(=O)(=O)N2CCCCCC2)ccc1F	9	23	.	0.054*
C/C(Cl)=C/Cn1c(N2CCCC2)nc2c1c(=O)n(C)c(=O)n2C	5	.	.	.
CCCC[C@@H]1CNCCN1CCc1cccc2ccccc12	6	.	.	.
Cc1cnc(C(=O)NCC(c2ccccc2)c2ccccc2)cn1	13	16	-0.39	.
CC(C)CNC(=O)c1cccc(NC(=O)Cc2ccc(Br)cc2)c1	-18	9	.	.
O=C(NC(=S)Nc1ccccc1F)c1ccc(Br)o1	2	10	.	0.14*
CC(=O)c1ccc(O)c(CO)c1	.	.	0.58	0.086
CCCCOc1ccccc1C(=O)NNC(=S)NC(=O)c1ccccc1[N+](=O)[O-]	-11	.	.	.
CCOC(=O)c1c(NC(=S)Nc2ccccc2)sc2c1CC(C)(C)SC2	19	13	-0.12	.
O=C(COc1ccccc1)NNc1c2ccccc2nc2ccccc12	-11	.	.	.
COCc1cc(C)nc(SCC[N+](C)(C)CC(=O)Nc2cccc(C(F)(F)F)c2)c1C#N	0	7	-2.6*	0.059*
Cc1cc(C)n(-c2ccc(C(=O)OCC(=O)Nc3ccc([N+](=O)[O-])cc3)cc2)n1	.	15	-0.97	.
Cc1nn(-c2ccccc2)c(OC(=O)c2cccs2)c1S(=O)(=O)c1ccc([N+](=O)[O-])cc1	18	.	-0.62	.
Cc1sc2c(c1C)C(=O)/C(=C\Nc1ccncc1)S(=O)(=O)N2C	9	11	.	.
SMILES	Pf gametocyte	Calb biofilm kill	ROMK mod	ROMK retest
N#CC(c1ccc(O)cc1)c1ncc(C(F)(F)F)cc1Cl (stereo not drawn)	2	11	0.033	.
O=C(NNC1=Nc2cccc3cccc1c23)c1ccc(Br)cc1	-13	15	-3.4*	0.079
COc1cc(/C=C2\SC(=S)N(NC(=O)c3cccnc3)C2=O)ccc1O	-14	17	-4.2*	0.058*
CN1CCN(C(=O)CC2(CC(=O)O)CCCC2)CC1	11	23	-0.65	.
COc1ccc(CC(=O)Nc2cc(Cl)ccc2C(=O)O)cc1	4	15	-0.14	.
COc1ccc(CCNC(=O)CCCCC(=O)NCCc2ccc(OC)c(OC)c2)cc1OC	20	.	.	.
CC(C)OC(=O)CSc1nnc(CNc2nc(-c3ccccc3)cs2)n1C	-1	.	-2.7*	0.062*
O=C(NCc1cccnc1)c1ccc(-c2ccc(Cl)cc2)o1	-16	10	.	.
COc1ccccc1NC(=S)NNC(=O)c1ccccc1Br	-13	15	0.19	.
CN(C)CCNC(=O)/C(=C/c1ccc(-c2cccc([N+](=O)[O-])c2)o1)NC(=O)c1ccccc1	.	11	-4.5*	0.053*
Cc1cccc(N/N=C(\C(N)=O)C2=NC(C)(C)Cc3ccccc32)c1	-4	4	-3*	0.059*
COc1cc(C2CC(=O)c3cnc(NC(=O)COc4ccccc4)nc3C2)cc(OC)c1OC (stereo not drawn)	.	.	0.9	.

Bioassay records from PubChem BioAssay.
